From ChEMBL document CHEMBL1141640, “Cyclic guanidines as dual 5-HT5A/5-HT7 receptor ligands: optimising brain penetration” (Bioorg Med Chem Lett, 2008)
Each block holds one compound with its values, some of them ahead of it.

Key:
[1] = biological target: T1, 5-hydroxytryptamine receptor 5A (Homo sapiens, UniProt P47898); assay: Binding affinity to human 5HT5A receptor
[2] = Dissociation constant, pKa of the compound; type: physicochemical
[3] = Distribution coefficient, log D of the compound; type: physicochemical; details: octanol/water
Procedure, shortened: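 Lipophilicity reported as log D at pH 7.4 (log D7.4), measured alongside the guanidine pKa.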

[4] = Tmax in mouse at 6.6 mg/kg, po; type: ADME, organism-based; parameters: dose 6.6 mg/kg, route oral; details: in vivo
[5] = biological target: T2, 5-hydroxytryptamine receptor 2C (Homo sapiens, UniProt P28335); assay: Binding affinity to 5HT2C receptor
T2 sequence (P28335 whole entry): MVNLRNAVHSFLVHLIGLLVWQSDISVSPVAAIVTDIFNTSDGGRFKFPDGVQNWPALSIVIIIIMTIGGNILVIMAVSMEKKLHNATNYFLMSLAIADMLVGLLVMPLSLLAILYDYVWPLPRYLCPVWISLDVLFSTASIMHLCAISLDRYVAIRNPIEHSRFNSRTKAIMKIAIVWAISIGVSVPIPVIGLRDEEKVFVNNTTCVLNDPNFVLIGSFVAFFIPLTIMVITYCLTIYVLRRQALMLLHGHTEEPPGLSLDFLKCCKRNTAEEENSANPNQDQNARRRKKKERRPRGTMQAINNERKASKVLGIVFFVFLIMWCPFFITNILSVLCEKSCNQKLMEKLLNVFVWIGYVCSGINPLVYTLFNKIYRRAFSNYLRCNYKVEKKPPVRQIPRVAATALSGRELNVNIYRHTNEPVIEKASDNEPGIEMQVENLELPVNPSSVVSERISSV

[6] = Oral bioavailability in mouse at 6.6 mg/kg; type: ADME, organism-based; details: in vivo
[7] = biological target: T3, 5-hydroxytryptamine receptor 1A (Homo sapiens, UniProt P08908); assay: Binding affinity to 5HT1A receptor
T3 sequence (P08908 whole entry): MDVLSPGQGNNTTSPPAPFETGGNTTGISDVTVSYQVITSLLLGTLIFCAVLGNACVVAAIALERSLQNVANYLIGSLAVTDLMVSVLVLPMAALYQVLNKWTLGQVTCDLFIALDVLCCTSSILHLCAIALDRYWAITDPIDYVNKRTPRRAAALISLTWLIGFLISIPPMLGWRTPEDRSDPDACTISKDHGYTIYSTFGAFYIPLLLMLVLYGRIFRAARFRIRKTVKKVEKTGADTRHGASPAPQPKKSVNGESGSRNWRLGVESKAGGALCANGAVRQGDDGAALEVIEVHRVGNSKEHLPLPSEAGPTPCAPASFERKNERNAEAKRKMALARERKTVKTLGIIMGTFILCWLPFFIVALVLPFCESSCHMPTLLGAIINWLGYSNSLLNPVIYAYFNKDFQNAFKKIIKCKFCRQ

Brain = assay: Drug level in mouse brain at 6.6 mg/kg, po; type: ADME, organism-based; parameters: dose 6.6 mg/kg, route oral; details: in vivo, read-out: Drug uptake
[8] = biological target: 5-hydroxytryptamine receptor 7 (Homo sapiens, UniProt P34969); assay: Binding affinity to human 5HT7 receptor
Sequence of 5-hydroxytryptamine receptor 7 (P34969 whole entry): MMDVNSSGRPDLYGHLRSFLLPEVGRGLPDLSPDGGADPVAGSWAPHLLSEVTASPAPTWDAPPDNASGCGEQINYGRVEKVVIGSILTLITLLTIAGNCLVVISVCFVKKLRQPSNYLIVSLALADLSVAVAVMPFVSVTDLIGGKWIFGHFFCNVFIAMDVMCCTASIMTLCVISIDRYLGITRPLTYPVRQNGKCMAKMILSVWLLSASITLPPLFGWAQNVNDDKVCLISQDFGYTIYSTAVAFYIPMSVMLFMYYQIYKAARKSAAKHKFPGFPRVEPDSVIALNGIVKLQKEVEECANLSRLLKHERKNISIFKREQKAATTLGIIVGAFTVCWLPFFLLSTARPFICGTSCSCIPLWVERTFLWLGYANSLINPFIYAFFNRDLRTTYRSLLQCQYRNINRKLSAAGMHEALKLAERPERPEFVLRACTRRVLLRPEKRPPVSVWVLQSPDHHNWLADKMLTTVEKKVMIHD

[9] = Half life in mouse at 5 mg/kg, iv; type: ADME, organism-based; parameters: dose 5 mg/kg, route intravenous; details: in vivo
[10] = Ratio of drug level in brain to plasma in mouse at 6.6 mg/kg, po; type: ADME, organism-based; parameters: dose 6.6 mg/kg, route oral
Procedure, shortened: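 Mouse pharmacokinetic study with a single oral (po) dose of 6.6 mg/kg. Drug levels were measured in brain and in plasma, and the brain/plasma ratio was taken from these.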

[11] = Clearance in mouse at 5 mg/kg, iv; type: ADME, organism-based; parameters: dose 5 mg/kg, route intravenous; details: in vivo
[12] = Selectivity for human 5HT5A receptor over 5HT2A receptor
[13] = Selectivity for human 5HT5A receptor over 5HT3 receptor
[14] = biological target: T1, 5-hydroxytryptamine receptor 5A; assay: Antagonist activity at human 5HT5A receptor by [35S]GTP-gamma-S binding assay; type: functional; details: read-out: pA2 (converted)
Procedure, shortened: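 Functional antagonism at human 5-HT5A receptor measured by [35S]GTPγS binding; potency reported as pA2.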

[15] = Volume of distribution at steady state in mouse at 5 mg/kg, iv; type: ADME, organism-based; parameters: dose 5 mg/kg, route intravenous; details: in vivo, read-out: Vdss
[16] = Selectivity for human 5HT5A receptor over 5HT6 receptor
[17] = Cmax in mouse at 6.6 mg/kg, po; type: ADME, organism-based; parameters: dose 6.6 mg/kg, route oral; details: in vivo
[18] = biological target: T4, 5-hydroxytryptamine receptor 1D (Homo sapiens, UniProt P28221); assay: Binding affinity to 5HT1D receptor
T4 sequence (P28221 whole entry): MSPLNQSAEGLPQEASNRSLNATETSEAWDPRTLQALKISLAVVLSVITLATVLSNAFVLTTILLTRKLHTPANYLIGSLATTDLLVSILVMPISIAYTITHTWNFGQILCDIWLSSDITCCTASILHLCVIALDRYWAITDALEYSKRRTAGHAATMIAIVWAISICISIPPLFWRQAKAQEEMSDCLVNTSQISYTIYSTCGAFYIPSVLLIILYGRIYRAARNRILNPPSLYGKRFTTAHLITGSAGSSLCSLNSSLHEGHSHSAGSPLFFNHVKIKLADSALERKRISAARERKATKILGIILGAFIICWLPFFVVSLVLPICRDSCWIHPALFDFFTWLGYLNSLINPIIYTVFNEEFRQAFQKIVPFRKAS

Histamine H1 receptor = Histamine H1 receptor (Homo sapiens, UniProt P35367); assay: Binding affinity to histamine H1 receptor
Sequence of Histamine H1 receptor (P35367 whole entry): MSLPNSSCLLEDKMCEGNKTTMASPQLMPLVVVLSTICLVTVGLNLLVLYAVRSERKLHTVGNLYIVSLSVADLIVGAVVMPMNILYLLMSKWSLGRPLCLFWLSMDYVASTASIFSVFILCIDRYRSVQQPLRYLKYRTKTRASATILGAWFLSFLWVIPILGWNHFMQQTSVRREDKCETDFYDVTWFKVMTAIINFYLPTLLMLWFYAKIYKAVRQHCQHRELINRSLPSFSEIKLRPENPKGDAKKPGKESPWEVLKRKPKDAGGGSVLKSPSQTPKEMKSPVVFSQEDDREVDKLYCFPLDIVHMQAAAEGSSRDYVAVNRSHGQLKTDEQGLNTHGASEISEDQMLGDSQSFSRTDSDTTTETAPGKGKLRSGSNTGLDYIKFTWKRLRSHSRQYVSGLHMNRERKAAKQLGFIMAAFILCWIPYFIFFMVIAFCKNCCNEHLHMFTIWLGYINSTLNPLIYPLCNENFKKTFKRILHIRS

[19] = Tmax in mouse at 10 mg/kg, po; type: ADME, organism-based; parameters: dose 10 mg/kg, route oral; details: in vivo
[20] = Cmax in mouse at 10 mg/kg, po; type: ADME, organism-based; parameters: dose 10 mg/kg, route oral; details: in vivo
[21] = Oral bioavailability in mouse at 10 mg/kg; type: ADME, organism-based; details: in vivo
[22] = biological target: 5-hydroxytryptamine receptor 5A (Rattus norvegicus, UniProt P35364); assay: Binding affinity to rat 5HT5A receptor
Sequence of 5-hydroxytryptamine receptor 5A (Rattus norvegicus, UniProt P35364) (P35364 whole entry): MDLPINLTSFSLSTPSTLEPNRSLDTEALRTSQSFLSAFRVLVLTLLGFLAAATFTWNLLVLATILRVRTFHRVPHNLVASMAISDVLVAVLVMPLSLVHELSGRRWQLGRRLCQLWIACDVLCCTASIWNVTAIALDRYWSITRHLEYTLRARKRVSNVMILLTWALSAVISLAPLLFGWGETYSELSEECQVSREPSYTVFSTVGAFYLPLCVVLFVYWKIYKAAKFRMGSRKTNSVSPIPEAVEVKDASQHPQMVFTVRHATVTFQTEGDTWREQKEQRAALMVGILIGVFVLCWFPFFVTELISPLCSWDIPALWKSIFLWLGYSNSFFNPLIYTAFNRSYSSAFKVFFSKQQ

[23] = biological target: 5-hydroxytryptamine receptor 6 (Homo sapiens, UniProt P50406); assay: Binding affinity to human 5HT6 receptor
Sequence of 5-hydroxytryptamine receptor 6 (P50406 whole entry): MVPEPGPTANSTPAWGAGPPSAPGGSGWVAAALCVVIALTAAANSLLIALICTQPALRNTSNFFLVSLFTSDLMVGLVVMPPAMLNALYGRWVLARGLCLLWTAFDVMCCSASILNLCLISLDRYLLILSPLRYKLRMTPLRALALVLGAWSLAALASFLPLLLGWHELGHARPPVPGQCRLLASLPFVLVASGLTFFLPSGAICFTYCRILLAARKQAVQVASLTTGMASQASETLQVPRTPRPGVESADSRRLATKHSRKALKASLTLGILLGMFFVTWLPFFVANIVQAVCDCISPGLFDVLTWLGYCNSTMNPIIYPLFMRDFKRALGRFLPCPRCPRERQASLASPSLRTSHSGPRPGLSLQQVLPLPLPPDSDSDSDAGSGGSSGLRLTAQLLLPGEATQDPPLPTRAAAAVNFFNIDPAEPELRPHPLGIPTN

[24] = biological target: T3, 5-hydroxytryptamine receptor 1A; assay: Binding affinity to human 5HT1A receptor
[25] = biological target: T4, 5-hydroxytryptamine receptor 1D; assay: Binding affinity to human 5HT1D receptor
[26] = biological target: T2, 5-hydroxytryptamine receptor 2C; assay: Binding affinity to human 5HT2C receptor
[27] = biological target: 5-hydroxytryptamine receptor 2A (Homo sapiens, UniProt P28223); assay: Binding affinity to human 5HT2A receptor
Sequence of 5-hydroxytryptamine receptor 2A (P28223 whole entry): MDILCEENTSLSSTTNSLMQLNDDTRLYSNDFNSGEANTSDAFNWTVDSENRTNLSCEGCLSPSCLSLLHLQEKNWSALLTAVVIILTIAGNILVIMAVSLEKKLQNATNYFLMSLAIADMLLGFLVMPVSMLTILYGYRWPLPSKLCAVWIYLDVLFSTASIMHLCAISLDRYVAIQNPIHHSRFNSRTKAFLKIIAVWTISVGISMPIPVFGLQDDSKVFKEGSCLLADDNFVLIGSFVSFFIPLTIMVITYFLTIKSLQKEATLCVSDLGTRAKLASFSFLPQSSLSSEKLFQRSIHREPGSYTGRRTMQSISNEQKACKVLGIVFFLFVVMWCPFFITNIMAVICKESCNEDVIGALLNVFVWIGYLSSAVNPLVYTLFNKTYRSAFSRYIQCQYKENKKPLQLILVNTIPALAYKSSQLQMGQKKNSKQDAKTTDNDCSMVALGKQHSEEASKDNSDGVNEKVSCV

T1 sequence (P47898 whole entry): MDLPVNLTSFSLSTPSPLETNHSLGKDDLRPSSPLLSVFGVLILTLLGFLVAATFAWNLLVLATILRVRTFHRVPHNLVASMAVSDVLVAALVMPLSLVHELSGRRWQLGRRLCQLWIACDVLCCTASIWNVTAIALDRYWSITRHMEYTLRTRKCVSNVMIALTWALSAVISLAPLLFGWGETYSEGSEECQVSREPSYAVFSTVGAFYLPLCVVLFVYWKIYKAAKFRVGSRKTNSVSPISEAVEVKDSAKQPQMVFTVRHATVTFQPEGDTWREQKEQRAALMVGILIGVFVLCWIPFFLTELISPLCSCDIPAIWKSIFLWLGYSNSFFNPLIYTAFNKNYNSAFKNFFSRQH

Compound: C[C@H]1NC(NCC(F)F)=Nc2cccc(Cl)c21
- Ki ([1]; read-out: Ki): 1470 nM

Compound: CC1NC(NCC(F)F)=Nc2cccc(Cl)c21 (configuration not stated)
- Tmax [4]: 0.25 h
- Ki [5]: 401 nM
- bioavailability [6]: 36%
- Ki [7]: 85 nM
- concentration (Brain): > 1000 nM
- Ki [8]: 33.3 nM
- half-life [9]: 1.4 h
- Kp [10]: 4
- clearance [11]: 31 mL/min/kg
- Selectivity ratio [12]: > 30
- pKa [2]: 8.9
- Selectivity ratio [13]: > 30
- Kb [14]: 38.9 nM
- Vd [15]: 3.6 L/kg
- logD [3]: 1.5
- Selectivity ratio [16]: > 30
- Cmax [17]: 740 ng/mL
- Ki [18]: 1370 nM

Compound: CC1NC(NCCF)=Nc2ccccc21 (configuration not stated)
- Ki ([1]; read-out: Ki): 397 nM

Compound: CNC1=Nc2ccccc2C(C)N1 (configuration not stated)
- Ki ([1]; read-out: Ki): 103 nM
- pKa [2]: 10.6
- logD [3]: -0.6

Compound: CCOCCCNC1=Nc2ccccc2C(C)N1 (configuration not stated)
- Ki ([1]; read-out: Ki): 176 nM
- logD [3]: -0.3

Compound: CC1NC(N)=Nc2cccc(Cl)c21 (configuration not stated)
- Tmax [19]: 0.75 h
- Cmax [20]: 660 ng/mL
- Ki ([1]; read-out: Log Ki (converted)): 5.01 nM
- half-life [9]: 4 h
- clearance [11]: 30 mL/min/kg
- pKa [2]: 9.9
- Kb [14]: 3.16 nM
- Vd [15]: 9 L/kg
- logD [3]: 0
- bioavailability [21]: 59%

Compound: CC1NC(NC2CCC2)=Nc2ccccc21 (configuration not stated)
- Ki ([1]; read-out: Ki): 122 nM
- logD [3]: -0.6

Compound: CC1NC(NCC2COCCO2)=Nc2ccccc21 (configuration not stated)
- Ki ([1]; read-out: Ki): 96 nM
- logD [3]: -0.8

The next lines start with the values.

- Ki ([1]; read-out: Ki): 153 nM
- pKa [2]: 10.7
- logD [3]: -0.8
Compound: CCCNC1=Nc2ccccc2C(C)N1 (configuration not stated)

- pKa [2]: 10.5
- logD [3]: -1.4
Compound: CC1NC(N)=Nc2ccccc21 (configuration not stated)

- Ki ([1]; read-out: Ki): 87 nM
- pKa [2]: 9.7
- logD [3]: -0.2
Compound: CC1NC(NCC(F)F)=Nc2ccccc21 (configuration not stated)

- Ki ([1]; read-out: Ki): 488 nM
- pKa [2]: 9.2
- logD [3]: 0.5
Compound: CC1NC(NCC(F)(F)F)=Nc2ccccc21 (configuration not stated)

- Ki [5]: 121 nM
- Ki [7]: 75 nM
- Ki [8]: 7.7 nM
- Ki ([1]; read-out: Ki): 1.8 nM
- Selectivity ratio [12]: > 30
- pKa [2]: 8.5
- Selectivity ratio [13]: > 30
- Ki (Histamine H1 receptor): 2.6 nM
- logD [3]: 2.7
- Selectivity ratio [16]: > 30
- Ki [18]: 233 nM
Compound: C[C@@H]1NC(NCC(F)F)=Nc2ccc(Cl)c(Cl)c21

- Ki ([1]; read-out: Ki): 189 nM
- pKa [2]: 10.7
- logD [3]: -0.3
Compound: CCCCNC1=Nc2ccccc2C(C)N1 (configuration not stated)

- Ki [22]: 2.9 nM
- Ki [8]: 24.8 nM
- Ki ([1]; read-out: Ki): 6.8 nM
- Ki [23]: 4480 nM
- Ki [24]: 56 nM
- Ki [25]: 1440 nM
- Ki [26]: 352 nM
- Ki [27]: 491 nM
Compound: C[C@@H]1NC(NCC(F)F)=Nc2cccc(Cl)c21
